The structures appear in SMILES notation. pIC50: −log10 of the molar value. Some results are limits rather than exact numbers.

The target in series [1] is Heat shock protein HSP 90-beta/Hsp90 co-chaperone Cdc37 (Homo sapiens) (UniProt P08238+Q16543). Kind of series: Inhibition of His-tagged HSP90/GST-tagged Cdc37 (unknown origin) protein-protein interaction at 100 uM measured after 1 hr by HTRF assay relative to control. The series is classed as protein-complex assay. Put shortly: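 His-Hsp90 and GST-Cdc37 were premixed at a final 80 nM in PBS with 200 mM KF, pH 7.4. Compound was added and the mix incubated 1 h at 37 °C, then read by HTRF. Inhibition rate was taken at 100 μM compound.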
A general note: Time-resolved FRET reads energy transfer from a long-lived donor to a nearby acceptor.

Series [2] concerns the target T1, Heat shock protein HSP90 (Homo sapiens, UniProt P07900+P08238). The series is described as follows: Binding affinity to recombinant […] HSP90 N-terminal domain (9 to 236 residues) (unknown origin) expressed in Escherichia coli BL21 (DE3) assessed as change in melting temperature by SYPRO dye based thermal shift assay. In a few lines:
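Hsp90 N-terminal domain (10 µM) mixed with compound at 200, 100, 50 or 10 µM in 1× PBS, pH 8.0, with 6× SYPRO Orange. Heated from room temperature to 99 °C at 1 °C/min; fluorescence read at 492 nm excitation and 610 nm emission.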

The target in series [3] is T1, Heat shock protein HSP90. The series is described as follows: Inhibition of recombinant full-length HSP90 ATPase activity N-terminal domain (9 to 236 residues) (unknown origin) expressed in Escherichia coli BL21 (DE3) measured after 1 hr by ADP hunter plus assay.
A short description of series [4]: Distribution coefficient, log D of the compound at pH 7.4 by potentiometric titration method. The class given is physicochemical. The settings on record: octanol/water. In a few lines: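 log D at pH 7.4 measured by potentiometric titration on a Gemini Profiler.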
The nature of series [5]: Permeability of the compound at pH 7.4 by PAMPA. The series is classed as ADME. Conditions: read-out: permeability. In a few lines:
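Permeability coefficient (Pe) was measured at pH 7.4 by double-sink PAMPA.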
A general note: PAMPA measures passive passage across an artificial lipid membrane.

Series [6] concerns the target T1, Heat shock protein HSP90. The series is described as follows: Binding affinity to recombinant […] biotinylated-HSP90 N-terminal domain (9 to 236 residues) (unknown origin) expressed in Escherichia coli BL21 (DE3) by biolayer interferometry. Put shortly:
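Biotinylated Hsp90 (100 µg/mL) loaded onto streptavidin sensors prewetted 10 min in PBS with 0.05% BSA and 0.01% Tween 20. Analyte binding measured at 28 °C. Double reference subtraction applied; data fitted to a 1:1 model with K_D = K_off/K_on.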
Background: BLI is a label-free optical method that tracks binding on a fibre tip over time.

Series [7] concerns the target T1, Heat shock protein HSP90. The series is described as follows: Binding affinity to recombinant […] HSP90 N-terminal domain (9 to 236 residues) (unknown origin) expressed in Escherichia coli BL21 (DE3) by isothermal calorimetric method. In a few lines: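 ITC: 50 µM Hsp90 in the cell and 300 µM compound in the syringe, both in 20 mM Tris-HCl, 150 mM NaCl, pH 7.4. Nineteen injections at 180 s intervals with stirring at 1000 rpm.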

The test system of a further series is HCT-116. Kind of series: Antiproliferative activity against human HCT116 cells measured after 72 hrs by CCK8 assay. The series is classed as functional, cell-based. Conditions: HCT-116, 72 h. Put shortly:
(§1)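 Cells grown in RPMI 1640 with 10% FBS at 37 °C, 5% CO2; STR-authenticated and mycoplasma-checked. Seeded at 3000-5000 cells/well and left 24 h. Serial compound dilutions added for 72 h, with matched DMSO as control. Viability read by CCK8 kit using the standard protocol. IC50 values derived from at least three parallel experiments.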

A further series has as its system A549. The series is described as follows: Antiproliferative activity against human A549 cells measured after 72 hrs by CCK8 assay. The class given is functional, cell-based. The settings on record: A549, 72 h. Put shortly: as §1
The test system of another series is L02. The series is described as follows: Cytotoxicity against human L02 cells measured after 72 hrs by CCK8 assay. The class given is functional, cell-based. The settings on record: L02, 72 h. In a few lines: as §1

The inhibition is the change of the read-out against control, counted positive when it falls. A lower inhibition goes with a response near the control. Turning to `COc1ccc(S(=O)(=O)Nc2ccc(Nc3ccnc(N4CCCC4)n3)cc2)cc1`, the inhibition in [1] was below 20%.

Consider `COc1ccc(OC)c(S(=O)(=O)Nc2ccc(Nc3ccnc(N4CCCC4)n3)cc2)c1`, for which the inhibition in [1] stood at 41.8%. Same read-out and setting: in the case of `Cc1cc(C)c(S(=O)(=O)N(Cc2ccc(C(C)C)cc2)c2ccc(Nc3ccnc(N4CCCC4)n3)cc2)c(C)c1` it was below 50%. Usually ΔTm stands for the shift of the melting midpoint relative to a reference. By IC50 is commonly meant the concentration that gives 50% inhibition. As a reminder, the logD is lipophilicity at a set pH, counting ionised and neutral species. On to `Cc1cc(C)c(S(=O)(=O)N(CC#N)c2ccc(Nc3ccnc(N4CCNCC4)n3)cc2)c(C)c1`, for which the ΔTm at Heat shock protein HSP90 [2] turned out to be 1.1 °C. In addition, the IC50 at Heat shock protein HSP90 [3] was above 100 µM. For the same compound, the inhibition in [1] is 64.3%. In series [4], this compound had a logD of 2.01. The Papp in [5] came to 61.5 ×10⁻⁶ cm/s. On to `COc1ccc(CN(c2ccc(Nc3ccnc(N4CCCC4)n3)cc2)S(=O)(=O)c2c(C)cc(C)cc2C)cc1`, for which the inhibition in series [1] is below 50%.

A word on the Kd: it is the concentration at which binding is half-saturated. A word on the pIC50: it is −log10 of the IC50, conventionally taken in molar units. Consider `Cc1cc(C)c(S(=O)(=O)N(CC(=O)NO)c2ccc(Nc3ccnc(N4CCNCC4)n3)cc2)c(C)c1`, for which, on Heat shock protein HSP90 [2], the thermal shift (ΔTm) is 1.59 °C. At Heat shock protein HSP90 [3], the IC50 was above 100 µM. Moreover, in [1], the inhibition is 96.2%. The Kd was 2.66 µM at Heat shock protein HSP90 [6] and 5.49 µM at Heat shock protein HSP90 [7]. This compound returned a logD in [4] of 0.82. In addition, the pIC50 is 5.40 in the series with HCT-116, 4.79 in the series with A549 and 4.66 in the series on L02. In addition, the Papp in series [5] is 44.1 ×10⁻⁶ cm/s.

The compound `O=S(=O)(Nc1ccc(Nc2ccnc(N3CCCC3)n2)cc1)c1ccc2ccccc2c1` showed an inhibition in series [1] of 46.7%. The compound `CCNc1nccc(Nc2ccc(N(CC(=O)OC)S(=O)(=O)c3c(C)cc(C)cc3C)cc2)n1` yielded an inhibition in [1] below 50%. `Cc1cc(C)c(S(=O)(=O)N(CC(=O)O)c2ccc(Nc3ccnc(N4CCN(C)CC4)n3)cc2)c(C)c1` came in with an inhibition in series [1] of 71.1%. Compound `COC(=O)CN(c1ccc(Nc2ccnc(NC3CC3)n2)cc1)S(=O)(=O)c1c(C)cc(C)cc1C` yielded an inhibition in series [1] below 50%. On the same count and under the same terms, in the case of `CCNc1nccc(Nc2ccc(N(CC(=O)O)S(=O)(=O)c3c(C)cc(C)cc3C)cc2)n1` it was below 50%; in that of `Cc1cc(C)c(S(=O)(=O)N(CC(=O)O)c2ccc(Nc3ccnc(NC4CC4)n3)cc2)c(C)c1`, below 50%; in that of `Cc1cc(C)c(S(=O)(=O)N(CC(=O)O)c2ccc(Nc3ccnc(N4CCCCCC4)n3)cc2)c(C)c1`, below 50%.

In series [1], `CCN(CC)c1nccc(Nc2ccc(N(CC(=O)OC)S(=O)(=O)c3c(C)cc(C)cc3C)cc2)n1` came in with an inhibition below 50%.

The compound `Cc1cc(C)c(S(=O)(=O)N(CC(N)=O)c2ccc(Nc3ccnc(N4CCCC4)n3)cc2)c(C)c1` showed an inhibition in series [1] below 50%. In series [1], `CCC(CC)Nc1nccc(Nc2ccc(N(CC(=O)OC)S(=O)(=O)c3c(C)cc(C)cc3C)cc2)n1` yielded an inhibition below 50%. The compound `COc1ccc(S(=O)(=O)Nc2ccc(Nc3ccnc(N4CCCC4)n3)cc2)c(OC)c1` gave an inhibition in [1] of 36.2%. `O=S(=O)(Nc1ccc(Nc2ccnc(N3CCCC3)n2)cc1)c1ccc(C(F)(F)F)cc1` returned an inhibition in series [1] below 20%.

For the compound `COC(=O)CN(c1ccc(Nc2ccnc(N3CCNCC3)n2)cc1)S(=O)(=O)c1c(C)cc(C)cc1C`, the ΔTm at Heat shock protein HSP90 [2] is 3.53 °C. Further, the IC50 at Heat shock protein HSP90 [3] was above 100 µM. Also, the inhibition in [1] was 95.5%. Further, the Kd on Heat shock protein HSP90 [6] is 1.97 µM; on Heat shock protein HSP90 [7], 1.73 µM. In [4], the logD was determined as 2.63. Besides, the pIC50 is 5.20 in the series on HCT-116, 4.36 with A549 and below 4.30 in the series on L02. Besides, the Papp in series [5] was determined as 101 ×10⁻⁶ cm/s. In [1], `COC(=O)CN(c1ccc(Nc2ccnc(N3CCCC3)n2)cc1)S(=O)(=O)c1c(C)cc(C)cc1C` had an inhibition of 65.4%. `COC(=O)CN(c1ccc(Nc2ccnc(N3CCN(C)CC3)n2)cc1)S(=O)(=O)c1c(C)cc(C)cc1C`: in series [1], the inhibition was found to be 70.1%.

In turn, `CC(C)(C)c1ccc(S(=O)(=O)Nc2ccc(Nc3ccnc(N4CCCC4)n3)cc2)cc1` displayed an inhibition in series [1] below 20%. Compound `CCN(CC)c1nccc(Nc2ccc(N(CC(=O)O)S(=O)(=O)c3c(C)cc(C)cc3C)cc2)n1` had an inhibition in [1] of 79.6%. Regarding `Cc1cc(C)c(S(=O)(=O)N(Cc2nnn[nH]2)c2ccc(Nc3ccnc(N4CCNCC4)n3)cc2)c(C)c1`, at Heat shock protein HSP90 [2], the ΔTm is 1.36 °C. On Heat shock protein HSP90 [3], the IC50 is above 100 µM. Also, in series [1], the inhibition came to 98.6%. In addition, the Kd worked out at 5.5 µM at Heat shock protein HSP90 [6] and 2.4 µM on Heat shock protein HSP90 [7]. Moreover, the pIC50 in the series on HCT-116 is 5.27; in the series with A549 it was 4.42; with L02, below 4.30. The Papp in [5] was 55.4 ×10⁻⁶ cm/s.

In turn, `COc1cc(S(=O)(=O)Nc2ccc(Nc3ccnc(N4CCCC4)n3)cc2)c(C)cc1C` gave an inhibition in series [1] of 56.3%. In addition, the Kd at Heat shock protein HSP90 [6] was found to be 21.1 µM. Also, the logD in [4] was found to be 4.82. For the same compound, the Papp in series [5] came out at 65.9 ×10⁻⁶ cm/s.

With `Cc1cc(C)c(S(=O)(=O)N(CC(=O)O)c2ccc(Nc3ccnc(N4CCCCC4)n3)cc2)c(C)c1`, in series [1], the inhibition worked out at 86.2%. On to `Cc1cc(C)c(S(=O)(=O)N(Cc2ccc(Cl)cc2)c2ccc(Nc3ccnc(N4CCCC4)n3)cc2)c(C)c1`, for which the inhibition in series [1] is below 50%. Same read-out and setting: the value for `Cc1cc(C)c(S(=O)(=O)N(Cc2ccc(C(=O)O)cc2)c2ccc(Nc3ccnc(N4CCCC4)n3)cc2)c(C)c1` was 52.8%; that for `COC(=O)CN(c1ccc(Nc2ccnc(N3CCCCCC3)n2)cc1)S(=O)(=O)c1c(C)cc(C)cc1C` was below 50%. On the same count and under the same terms, the value for `CNc1nccc(Nc2ccc(N(CC(=O)OC)S(=O)(=O)c3c(C)cc(C)cc3C)cc2)n1` was below 50%; that for `Cc1cc(C)c(S(=O)(=O)Nc2ccc(Nc3ccnc(N4CCCC4)n3)cc2)c(C)c1` was 66%. Still for that read-out and setting: in the case of `COC(=O)CN(c1ccc(Nc2ccnc(N3CCCCC3)n2)cc1)S(=O)(=O)c1c(C)cc(C)cc1C` it was 79.1%; in that of `CNc1nccc(Nc2ccc(N(CC(=O)O)S(=O)(=O)c3c(C)cc(C)cc3C)cc2)n1`, below 50%; in that of `CCC(CC)Nc1nccc(Nc2ccc(N(CC(=O)O)S(=O)(=O)c3c(C)cc(C)cc3C)cc2)n1`, below 50%.

Values taken from ChEMBL document CHEMBL4376883, “Discovery and Optimization of Small Molecules Targeting the Protein-Protein Interaction of Heat Shock Protein 90 (Hsp90) and Cell Division Cycle 37 as Orally Active Inhibitors for the Treatment of Colorectal Cancer” (J Med Chem, 2020).
